Assay outcomes deposited in PubChem BioAssay by several laboratories.
Sampled rows, rich in hits. Any-hit rate of the full collection: about 4%.
KCNK3 inh – human KCNK3 channel inhibition, primary screen; B-score at 10 µM; 340,000 tested, 0.84% active; O14649; CHO-KCNK3 thallium flux, FluxOR fluorescence; hits give low values;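 active = B-score under library mean minus 4 SD, starting fluorescence ratio at most library mean plus 5 SD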;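 also: more negative B-score means stronger inhibition of thallium flux through KCNK3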
KCNQ1 act – potentiates or activates the human KCNQ1 potassium channel. P51787. CHO-K1 KCNQ1, thallium flux FluxOR fluorescence; hits give high values. B-score at 10 µM. 310,000 tested, 0.35% active. AID 2648;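 active = fluorescence ratio B-score, a plate-corrected score, at least three library SD, with initial intensity B-score within 5 SD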
Target sequence (P51787 whole entry, looked up): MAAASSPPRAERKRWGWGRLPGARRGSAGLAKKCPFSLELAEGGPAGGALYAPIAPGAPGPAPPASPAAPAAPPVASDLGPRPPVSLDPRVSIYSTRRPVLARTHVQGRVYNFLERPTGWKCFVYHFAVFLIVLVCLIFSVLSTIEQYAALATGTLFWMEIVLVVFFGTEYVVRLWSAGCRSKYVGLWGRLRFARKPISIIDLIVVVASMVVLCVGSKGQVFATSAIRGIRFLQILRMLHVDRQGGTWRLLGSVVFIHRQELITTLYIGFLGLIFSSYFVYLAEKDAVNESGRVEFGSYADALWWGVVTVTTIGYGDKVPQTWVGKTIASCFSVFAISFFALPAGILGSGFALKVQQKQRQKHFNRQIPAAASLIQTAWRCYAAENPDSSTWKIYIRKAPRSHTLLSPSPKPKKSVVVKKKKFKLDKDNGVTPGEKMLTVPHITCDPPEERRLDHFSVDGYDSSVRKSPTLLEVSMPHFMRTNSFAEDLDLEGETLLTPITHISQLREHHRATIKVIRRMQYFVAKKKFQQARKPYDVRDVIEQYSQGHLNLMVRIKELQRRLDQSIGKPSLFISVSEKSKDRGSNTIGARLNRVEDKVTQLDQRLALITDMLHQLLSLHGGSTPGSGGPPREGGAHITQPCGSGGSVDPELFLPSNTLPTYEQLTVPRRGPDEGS
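Assay system: CHO-K1 cells stably expressing KCNQ1; Medium: assay buffer with matched DMSO; Also added: K+/Tl+ depolarizing stimulus; Dosing: single dose; Timing: dye 90 min, compound 20 min, room temperature; Measured by: kinetic FluxOR thallium fluorescence, 10-s 1-Hz baseline, 110-s post-stimulus read; Read-out: peak-minus-minimum fluorescence over initial fluorescence, negative-control normalized, B-scored.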
hERG rescue – compounds protecting human hERG from proarrhythmic drug block. Q12809. CHO-hERG, FluxOR thallium flux, dofetilide IC70 present. activation (rescue from dofetilide block), less the hit threshold, % at 10 µM. 310,000 tested, 0.51% active;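 active = activation above the mean of controls blocked by dofetilide plus 5 SD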;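 also: thallium influx through hERG after potassium depolarization seen as dye fluorescence rise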
KCNK9 block – inhibitors of human KCNK9 two-pore domain potassium channel; HEK293 KCNK9, FluxOR thallium flux fluorescence; hits give low values; B-score at 10 µM; 310,000 tested, 1.2% active; Q9NPC2; AID 488922;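 active = ratio B-score over 3 SD below the library mean, with starting fluorescence within 5 SD of its mean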;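 also: negative B-score means less thallium flux so channel inhibition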
PHOSPHO1 block – PHOSPHO1 (human) inhibition. Q8TCT1. 290,000 tested, 1.1% active. inhibition, % at 13.3 µM. recombinant PHOSPHO1, absorbance phosphatase assay; in the data active = inhibition above about 60%
KCNQ1 block – human KCNQ1 channel inhibition; P51787; CHO-K1 KCNQ1, FluxOR thallium flux fluorescence; hits give high values; B-score at 10 µM; 310,000 tested, 1.3% active; AID 2642;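 active = compounds whose thallium flux B-score, printed positive for inhibition, exceeds three library SD while starting fluorescence stays within three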;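 also: channel opened by potassium depolarization with thallium stimulus after 20 min compound exposure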
Starred values were filed as active, the others as inactive; i = inactive; . = no result shown.

SMILES	KCNK3 inh	KCNQ1 act	hERG rescue	KCNK9 block	PHOSPHO1 block	KCNQ1 block
C=CCn1c(COc2ccc(F)cc2)nnc1SCC(=O)N1CC(=O)Nc2ccccc21	i	i	-15	i	74*	i
CNC(=O)C1CC(=O)N(CCc2ccc(OC)c(OC)c2)C(=Nc2ccc(F)cc2)S1 (centres undefined)	i	i	-20	i	37	i
Cc1cc(C(=O)COc2ccc([N+](=O)[O-])cc2)c(C)n1C1CC1	i	i	-12	i	33	i
COc1ccccc1C(CCNCc1ccc(N(C)C)cc1)c1ccc(OC(C)C)cc1 (centres undefined)	i	i	-27	i	24	10*
Cc1[nH]c2ccccc2c1/C=N/NC(=S)NCc1ccccc1	i	i	-4	i	-5	6*
O=C(Nc1nnc(-c2ccccc2)o1)c1cc(Cl)sc1Cl	i	i	4	i	14	i
CCn1nc(C)cc1-c1n[nH]c(=S)n1N	i	i	-4	i	102*	i
CCCn1c(=O)c(C(=O)NCCc2ccc(Cl)cc2)c(O)c2ccccc21	i	i	-7	i	39	7*
COc1cccc(/C=C/C(=O)OCC(=O)NCc2ccc3c(c2)OCO3)c1	i	.	.	.	.	.
CCN(CC)C(=O)[C@H]1C[C@H](CC(=O)NCCCn2ccnc2)C(=O)N2CCc3c([nH]c4ccc(Cl)cc34)[C@]12C	i	.	.	.	.	.
COc1ccc(C2=NN(C(=O)CN3CCCCC3)C(c3ccc(C)cc3)C2)cc1 (centres undefined)	i	i	-10	i	56	6*
Cc1cccc(NC(=S)N/C(=N/S(=O)(=O)c2ccccc2)c2ccccc2)c1	i	i	5.2*	i	38	i
COc1cc(NC(=O)c2ccco2)c(OC)cc1NC(=O)CSc1ncc(-c2ccc(F)cc2)[nH]1	i	i	-9	i	74*	i
Nc1nonc1-n1nnc(C(=O)N/N=C/c2ccoc2)c1-c1ccccc1	i	i	-7	i	30	i
CCCCn1nc(C(=O)Nc2ccccc2N2CCCC2)c2ccccc2c1=O	-8.7*	.	.	.	.	.
COc1cccc(OCc2cc(C(=O)NCCc3cccc(C)n3)no2)c1	i	i	-6	i	26	i
O=C(CCNC(=O)c1ccco1)Nc1nc2ccccc2s1	i	.	.	.	.	.
CNC(=O)c1ccccc1Nc1ccc(SC(F)F)cc1	i	i	-12	i	.	6*
Cc1nnc(SCC(=O)N(C)C2CCCCC2)n1C	i	.	.	.	.	.
c1ccc(-n2cnnc2SCc2cn3ccsc3n2)cc1	i	i	-8	i	39	i
COc1ccc(OCC(=O)N2CCN(C(=O)c3ccco3)CC2)cc1	i	i	-5	i	-1	i
C=CCN1C(=O)/C(=C/c2ccc(OC(C)=O)c(OCC)c2[N+](=O)[O-])SC1=S	i	i	-39	i	-37	12*
O=C(NC(=S)Nc1nc(-c2ccccc2)cs1)c1cccs1	i	17*	17*	i	21	i
COc1ccc(S(=O)(=O)N2CCN=C2SCc2cccc(F)c2)cc1	i	i	-7	i	61*	i
CCn1c(O)c2ccc(C(=O)N=NC(=O)c3ccccc3)cc2c1O	i	i	-2	i	14	i
SMILES	KCNK3 inh	KCNQ1 act	hERG rescue	KCNK9 block	PHOSPHO1 block	KCNQ1 block
O=C(COC(=O)CNC(=O)c1ccccc1Cl)Nc1cc(C(F)(F)F)ccc1Cl	i	.	.	.	.	.
CC(C)CC(=O)NC(=S)Nc1nc(-c2ccc(Cl)cc2)cs1	i	i	-4	i	1	i
CCCCN1C2=C(C(=O)CCC2)C(c2ccc(Cl)c(Cl)c2)C2=C1c1ccccc1C2=O (centres undefined)	-9.9*	i	-9	i	-56	i
COc1ccc(-c2ccc(CCC(=O)O)n2NC(=O)c2ccc(O)cc2)cc1	i	i	-3	i	63*	i
CC(Sc1ccc(Cl)cc1)C(=O)NCc1cccnc1 (centres undefined)	i	i	-11	i	-2	i
CCc1c(C)sc(NC(=O)c2ccco2)c1C#N	i	i	-6	i	.	i
CCSc1nc(C2CC2)cc(-c2ccco2)c1C#N	i	i	-12	i	22	i
CSc1nnc(-c2cc[n+](C)cc2)n1CCO	i	i	-1	i	-11	i
COC(=O)c1ccccc1NC(=O)c1ccc(COc2ccccc2)o1	-10*	.	.	.	7	.
CC(C)Nc1nc(Oc2ccc(Cl)cc2Cl)cc(C(F)(F)F)n1	i	i	-10	i	-11	7*
CS(=O)(=O)c1ccc(NS(=O)(=O)c2ccc(Cl)c(C(=O)NC3=NCCS3)c2)cc1	i	.	.	.	.	.
Cc1ccc(S(=O)(=O)N(C)c2nc3ccccc3[nH]c2=S)cc1	i	i	-5	i	35	i
CCn1cnc2c1c(=O)n(Cc1cccc(Br)c1)c(=O)n2Cc1ccccc1	i	i	-8	i	24	i
CC(C)n1c(NCc2ccc(Cl)cc2)nc2ccccc21	i	i	-5	i	42	i
O=C(CN1C(=O)COc2ccccc21)NNC(=O)Nc1ccccc1F	i	i	13*	i	18	i
CC(C)c1ccc(S(=O)(=O)N2CCN(CCC(=O)Nc3ccc(N(C)C)cc3)CC2)cc1	i	i	-3	i	83*	i
Fc1cc(F)c2nc(Nc3nc4cc5c(cc4s3)OCO5)sc2c1	i	i	-4	i	-8	i
O=C(O)Cc1ccc(NC(=O)Nc2cccc(Cl)c2)cc1	i	i	-4	i	29	i
COc1cc(OC)cc(-c2nnc(SCc3c(F)cccc3Cl)o2)c1	i	i	1	i	7	i
Cc1cc(OCc2cc(C(=O)NCc3csc(C(C)C)n3)no2)cc(C)c1Cl	i	i	-9	i	68*	i
CN(c1ccc(OCC(=O)Nc2cc(Cl)ccc2C(=O)O)cc1)S(=O)(=O)c1ccc(F)cc1	i	.	.	.	.	.
CCCCCNC(=O)C(C#N)c1nc2ccccc2nc1N1CCCC1 (centres undefined)	i	i	-13	i	44	7*
CC(C)CC(C(=O)NC1CCCCC1)N(Cc1cccs1)C(=O)c1snc(C(N)=O)c1N (centres undefined)	i	i	-21	i	16	8*
O=C(NNc1c(F)c(F)cc(F)c1F)c1cc2ccccc2oc1=O	i	i	9.9*	i	17	i
